Experimental data as given in ChEMBL document CHEMBL3091406, “Design and synthesis of novel antimicrobials with activity against Gram-positive bacteria and mycobacterial species, including M. tuberculosis” (2013).
Converted amounts (≈) assume the structure as drawn.

Experiments:
Format in all cases: functional
Escherichia coli = assay: Antibacterial activity against Escherichia coli […] by CLSI method
Bacillus cereus = assay: Antibacterial activity against Bacillus cereus by CLSI method
[1] = tested on: Mycolicibacterium smegmatis; assay: Antimycobacterial activity against Mycobacterium smegmatis
Staphylococcus aureus = assay: Antibacterial activity against Staphylococcus aureus ATCC 29213 by CLSI method
[2] = tested on: Mycolicibacterium fortuitum; assay: Antimycobacterial activity against Mycobacterium fortuitum
Summary of the method: (§1)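 MIC in Middlebrook 7H9 broth with 10% OADC; strains from University of Wisconsin-La Crosse culture collection; rifampin as positive control; reported MIC is compiled from geometric means of three separate runs.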

[3] = tested on: Mycolicibacterium smegmatis; assay: Ratio of rifampin MIC to compound MIC for Mycobacterium smegmatis
[4] = tested on: Mycobacterium tuberculosis; assay: Ratio of ethambutol MIC to compound MIC for Mycobacterium tuberculosis H37Rv after 7 days by BacTiter-Glo method
[5] = tested on: Mycobacterium tuberculosis; assay: Antimycobacterial activity against Mycobacterium tuberculosis H37Rv after 7 days by BacTiter-Glo method; details: 168 h
Summary of the method: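 Strain H37Rv in 384-well plates, Middlebrook 7H12 broth with palmitate and 0.5% BSA; compounds diluted in medium to 2× final concentration; inoculum 1-2 × 10⁵ CFU/mL; amikacin positive control on every plate; 7 days at 37 °C, ~95% humidity; compound autofluorescence pre-read (ex 535/em 590 nm); BacTiter-Glo reagent added, 20 min room temperature, luminescence read.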

Mycobacterium avium = assay: Antimycobacterial activity against Mycobacterium avium; summary of the method: as §1
[6] = tested on: Mycobacterium intracellulare; assay: Antimycobacterial activity against Mycobacterium intracellulare; summary of the method: as §1
Mycobacteroides chelonae = assay: Antimycobacterial activity against Mycobacterium chelonae; summary of the method: as §1
Mycobacterium kansasii = assay: Antimycobacterial activity against Mycobacterium kansasii; summary of the method: as §1

Compound	MIC (Escherichia coli)	MIC (Bacillus cereus)	MIC [1]	MIC (Staphylococcus aureus)	MIC [2]	Ratio [3]	Ratio [4]	MIC [5]	MIC (Mycobacterium avium)	MIC [6]	MIC (Mycobacteroides chelonae)	MIC (Mycobacterium kansasii)
CCOC(=O)/C=C\Sc1ccc(C(C)(C)C)cc1	> 128 mg/L	> 128 mg/L	16 mg/L (≈ 60.5 µM)	> 128 mg/L	–	–	–	–	–	–	–	–
CC(C)(C)c1ccc(C(=O)/C=C/C(=O)O)cc1	> 128 mg/L	–	> 128 mg/L	32 mg/L (≈ 138 µM)	> 125 mg/L	–	–	–	–	–	–	–
CC(C)(C)c1ccc(S/C=C\C(=O)NC2CC2)cc1	> 128 mg/L	> 128 mg/L	> 128 mg/L	> 128 mg/L	–	–	–	–	–	–	–	–
CCOC(=O)/C=C\C(=O)c1ccc(C(C)(C)C)cc1	> 128 mg/L	8 mg/L (≈ 30.7 µM)	8 mg/L (≈ 30.7 µM)	4 mg/L (≈ 15.4 µM)	8 mg/L (≈ 30.7 µM)	8	1.5	0.8 mg/L (≈ 3.07 µM)	32 mg/L (≈ 123 µM)	8 mg/L (≈ 30.7 µM)	16 mg/L (≈ 61.5 µM)	64 mg/L (≈ 246 µM)
CCOC(=O)/C=C/C(=O)c1ccc(C(C)(C)C)cc1	> 128 mg/L	4 mg/L (≈ 15.4 µM)	8 mg/L (≈ 30.7 µM)	2 mg/L (≈ 7.68 µM)	4 mg/L (≈ 15.4 µM)	8	1.5	0.8 mg/L (≈ 3.07 µM)	16 mg/L (≈ 61.5 µM)	4 mg/L (≈ 15.4 µM)	8 mg/L (≈ 30.7 µM)	32 mg/L (≈ 123 µM)
CCOC(=O)CCC(=O)c1ccc(C(C)(C)C)cc1	> 128 mg/L	–	> 128 mg/L	> 128 mg/L	> 128 mg/L	–	–	–	> 128 mg/L	> 128 mg/L	> 128 mg/L	> 128 mg/L
CCOC(=O)CCCc1ccc(C(C)(C)C)cc1	> 128 mg/L	–	64 mg/L (≈ 258 µM)	> 128 mg/L	32 mg/L (≈ 129 µM)	–	–	–	> 128 mg/L	> 128 mg/L	32 mg/L (≈ 129 µM)	128 mg/L (≈ 515 µM)
CC(C)=CCOC(=O)/C=C/C(=O)c1ccc(C(C)(C)C)cc1	> 128 mg/L	–	> 128 mg/L	0.5 mg/L (≈ 1.66 µM)	64 mg/L (≈ 213 µM)	–	–	–	> 128 mg/L	> 128 mg/L	32 mg/L (≈ 107 µM)	> 128 mg/L
CCOC(=O)/C=C/Cc1ccc(C(C)(C)C)cc1	> 128 mg/L	–	> 128 mg/L	16 mg/L (≈ 64.9 µM)	> 128 mg/L	–	–	–	> 128 mg/L	> 128 mg/L	> 128 mg/L	> 128 mg/L
CCOC(=O)c1ccccc1C(=O)c1ccc(C(C)(C)C)cc1	> 128 mg/L	–	> 128 mg/L	> 128 mg/L	> 128 mg/L	–	–	–	> 128 mg/L	> 128 mg/L	> 128 mg/L	> 128 mg/L
CCOC(=O)/C=C\C(=O)c1cc2ccccc2s1	128 mg/L (≈ 492 µM)	–	4 mg/L (≈ 15.4 µM)	1 mg/L (≈ 3.84 µM)	16 mg/L (≈ 61.5 µM)	16	3	0.4 mg/L (≈ 1.54 µM)	16 mg/L (≈ 61.5 µM)	4 mg/L (≈ 15.4 µM)	8 mg/L (≈ 30.7 µM)	8 mg/L (≈ 30.7 µM)
CCOC(=O)CCSc1ccc(C(C)(C)C)cc1	> 128 mg/L	> 128 mg/L	> 128 mg/L	> 128 mg/L	> 128 mg/L	–	–	–	> 128 mg/L	> 128 mg/L	> 128 mg/L	> 128 mg/L
CCOC(=O)C#CC(=O)c1ccc(C(C)(C)C)cc1	> 128 mg/L	> 128 mg/L	> 128 mg/L	> 128 mg/L	> 128 mg/L	–	–	–	> 128 mg/L	> 128 mg/L	> 128 mg/L	> 128 mg/L
CCOC(=O)[C@@H]1C[C@H]1C(=O)c1ccc(C(C)(C)C)cc1	> 128 mg/L	–	16 mg/L (≈ 58.3 µM)	64 mg/L (≈ 233 µM)	64 mg/L (≈ 233 µM)	–	–	–	–	–	–	–
CCOC(=O)[C@@H]1O[C@H]1C(=O)c1ccc(C(C)(C)C)cc1	> 128 mg/L	–	128 mg/L (≈ 463 µM)	32 mg/L (≈ 116 µM)	> 128 mg/L	–	–	–	–	–	–	–
CC(C)(C)c1ccc(S/C=C\C(=O)O)cc1	> 128 mg/L	128 mg/L (≈ 542 µM)	> 128 mg/L	> 128 mg/L	–	–	–	–	–	–	–	–
O=C(O)/C=C\Sc1nc2ccccc2s1	> 128 mg/L	> 128 mg/L	> 128 mg/L	> 128 mg/L	–	–	–	–	–	–	–	–
CC(C)(C)c1ccc(S/C=C\C(=O)OCC2CC2)cc1	> 128 mg/L	128 mg/L (≈ 441 µM)	16 mg/L (≈ 55.1 µM)	> 128 mg/L	–	–	–	–	–	–	–	–
CC(C)N(C(=O)/C=C\Sc1nc2ccccc2s1)C(C)C	> 128 mg/L	> 128 mg/L	> 128 mg/L	> 128 mg/L	–	–	–	–	–	–	–	–
CC(C)(C)c1ccc(S/C=C\C(=O)Nc2ccccc2)cc1	> 128 mg/L	> 128 mg/L	> 128 mg/L	> 128 mg/L	–	–	–	–	–	–	–	–
CN(C(=O)/C=C\Sc1ccc(C(C)(C)C)cc1)c1ccccc1	> 128 mg/L	> 128 mg/L	32 mg/L (≈ 98.3 µM)	> 128 mg/L	–	–	–	–	–	–	–	–
CNC(=O)/C=C\Sc1ccc(C(C)(C)C)cc1	> 128 mg/L	128 mg/L (≈ 513 µM)	> 128 mg/L	> 128 mg/L	–	–	–	–	–	–	–	–
CN(C)C(=O)/C=C\Sc1ccc(C(C)(C)C)cc1	> 128 mg/L	16 mg/L (≈ 60.7 µM)	64 mg/L (≈ 243 µM)	> 128 mg/L	–	–	–	–	–	–	–	–
CC(C)N(C(=O)/C=C\Sc1ccc(C(C)(C)C)cc1)C(C)C	> 128 mg/L	> 128 mg/L	64 mg/L (≈ 200 µM)	> 128 mg/L	–	–	–	–	–	–	–	–
CC[C@@H](CO)NCCN[C@@H](CC)CO [ETHAMBUTOL]	–	–	–	–	–	–	–	1.2 mg/L (≈ 5.87 µM)	–	–	–	–
NNC(=O)c1ccncc1 [ISONIAZID]	–	–	–	–	–	–	–	0.25 mg/L (≈ 1.82 µM)	–	–	–	–
CO[C@H]1/C=C/O[C@@]2(C)Oc3c(C)c(O)c4c(O)c(c(/C=N/N5CCN(C)CC5)c(O)c4c3C2=O)NC(=O)/C(C)=C\C=C\[C@H](C)[C@H](O)[C@@H](C)[C@@H](O)[C@@H](C)[C@H](OC(C)=O)[C@@H]1C [RIFAMPIN]	–	–	64 mg/L (≈ 77.8 µM)	–	32 mg/L (≈ 38.9 µM)	–	–	< 0.03 mg/L	2 mg/L (≈ 2.43 µM)	1 mg/L (≈ 1.22 µM)	32 mg/L (≈ 38.9 µM)	0.5 mg/L (≈ 0.608 µM)
CN(C)[C@@H]1C(O)=C(C(N)=O)C(=O)[C@@]2(O)C(O)=C3C(=O)c4c(O)cccc4[C@@](C)(O)[C@H]3C[C@@H]12 [TETRACYCLINE]	1 mg/L (≈ 2.25 µM)	–	–	0.25 mg/L (≈ 0.563 µM)	–	–	–	–	–	–	–	–
